MT1-MMP act inh: blockers of MT1-MMP proenzyme processing, primary screen, HT1080 RFP-PRO-GFP cells, GFP/RFP fluorescence; GFP/RFP ratio fluorescence, overnight; percent of plate control window, DMSO zero; Matrix metalloproteinase-14 (Homo sapiens), P50281; AID 651647, 2012; 0.061% of 360,000 active; GFP/RFP ratio change, % at 20 µM;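 active = GFP/RFP ratio change of at least 30% with cell ATP level not reduced by more than half and red fluorescence within 50% of control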
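Assay system: HT1080 RFP-PRO-GFP cells | Dosing: 20 µM single dose, 1% DMSO | Incubation: Cells overnight before dosing, compound overnight, 37 °C, 5% CO2 | Evaluation: GFP/RFP fluorescence ratio | Control set: DMSO-only wells and HT1080 RFP-L50D-GFP cell wells as references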
eIF4H inh: human eIF4H binding inhibitors, primary screen, translation initiation inhibitor project, biochemical, uHTS, fluorescence polarization; eIF4H fluorescence polarization binding assay; inhibition, % at 35 µM; 0.94% of 290,000 active; Eukaryotic translation initiation factor 4H (Homo sapiens), Q15056;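 note: calls also rest on retests at 20 µM and on dose response follow-up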
PABP polyA inh: PABP poly(A) RNA binding inhibitors, primary screen, biochemical, fluorescence polarization, uHTS; Polyadenylate-binding protein 1 (Homo sapiens), P11940; inhibition, % at 35 µM; 1% of 290,000 active;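 note: calls also rest on retests at 20 µM and on dose response follow-up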
Target sequence (P11940 whole entry, looked up): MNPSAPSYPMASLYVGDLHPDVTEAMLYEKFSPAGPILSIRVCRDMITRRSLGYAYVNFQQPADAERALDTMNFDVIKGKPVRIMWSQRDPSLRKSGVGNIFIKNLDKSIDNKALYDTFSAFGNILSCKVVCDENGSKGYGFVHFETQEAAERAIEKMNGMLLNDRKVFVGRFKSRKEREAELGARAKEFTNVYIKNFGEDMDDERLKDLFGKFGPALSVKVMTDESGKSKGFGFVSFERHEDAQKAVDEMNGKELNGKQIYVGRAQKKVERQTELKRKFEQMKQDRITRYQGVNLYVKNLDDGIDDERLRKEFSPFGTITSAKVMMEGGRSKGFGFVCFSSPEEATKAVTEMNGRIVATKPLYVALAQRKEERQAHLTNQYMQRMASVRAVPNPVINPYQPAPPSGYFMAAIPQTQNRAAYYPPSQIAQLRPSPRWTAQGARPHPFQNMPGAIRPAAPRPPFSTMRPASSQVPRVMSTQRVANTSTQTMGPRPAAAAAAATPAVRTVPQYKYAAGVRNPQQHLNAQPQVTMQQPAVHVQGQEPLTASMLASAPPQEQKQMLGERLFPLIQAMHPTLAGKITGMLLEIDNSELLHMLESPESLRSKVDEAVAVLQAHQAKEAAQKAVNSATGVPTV
MLLE-PAM2 inh: inhibitors of PABP1 MLLE–PAM2 peptide binding, primary screen, biochemical, fluorescence polarization, FITC-PAM2, GST-MLLE | AID 588489, 2011 | 0.36% of 360,000 active | inhibition, % at 20 µM; in the data active = inhibition above about 35%, passing the limit was not always enough
SKN-1 inh: suppressors of acrylamide-induced Pgst-4::GFP reporter in worms, primary screen, SKN-1 inhibitor project, whole organism, uHTS, GFP/RFP fluorescence ratio, strain VP596 | AID 624304, 2012 | C. elegans VP596 Pgst-4::GFP/RFP ratio, 24 h | inhibition, % at 21.8 µM | 0.49% of 360,000 active;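 active = interference check ratio from 0.5 to 1.5 plus GFP to RFP signal ratio inhibition reaching or exceeding a fixed threshold, cut at about 30% in these data, passing the limit was not always enough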
Numbers stand for hits; n = inactive; x = no result given; + = active, no number. The list is not random: actives were taken first. Their share in the collection is about 1.7%. Unless noted, the rule behind the calls is not given here.

SMILES	MT1-MMP act inh	eIF4H inh	PABP polyA inh	MLLE-PAM2 inh	SKN-1 inh
O=C(NC(=S)Nc1ccc2c(c1)OCCO2)c1ccccc1	n	n	n	38	n
CN1/C(=C\C=C(/C#N)C(=O)Nc2ccccc2F)C(C)(C)c2ccccc21	n	n	7.9	n	n
Cc1nn(-c2ccccc2)c(Cl)c1/C=C/C(=O)c1ccccc1	n	n	n	n	31
N#CCCC(CCC#N)C1=NCCc2ccccc21	n	n	n	n	n
Brc1ccc(CSc2nnc(-c3ccco3)o2)cc1	n	n	n	n	94
COCCN(C(=O)/C=C/c1ccccc1)c1nnc(-c2cccnc2)s1	n	n	9.6	n	n
O=C(c1ccco1)N1CCN(C/C=C/c2ccccc2)CC1	n	n	n	n	35
C#Cc1ccc2c(c1)COc1c3ccccc3nn1-2	n	x	x	n	47.9
CC(C)C1Nc2ccc(C(=O)O)cc2C2C=CCC21 (stereo not given)	n	96	n	n	n
C=CCN1C=C/C(=C\C=C(C#N)C#N)c2ccccc21	n	n	n	n	35
COc1ccc(C(=O)Nc2nnc(CC(=O)N/N=C/c3ccc(O)cc3O)s2)cc1	n	76	n	n	n
Cc1ccc(C(OCC(C)(C)C[N+](C)(C)C)c2ccccc2)cc1 (stereo not given)	n	n	n	n	n
O=C(N/N=C/c1sc(=O)[nH]c1-[n+]1ccc2ccccc2c1)c1ccccc1[O-]	n	x	x	n	n
CCOC(=O)c1cc2c(=O)n3ccccc3nc2n(Cc2ccco2)c1=NC(=O)c1ccccc1OC	n	51	n	n	n
COc1ccccc1NC(=O)N1CCc2[nH]c3ccc(F)cc3c2C1	n	102	86	n	n
COC(=O)c1cc(NC(=O)Cn2c(=O)oc3ccccc32)cc(C(=O)OC)c1	n	n	n	n	n
O=C(O)CN1C(=O)/C(=C\c2cc(Br)ccc2OCc2ccc(Cl)cc2Cl)SC1=S	n	88	63	n	n
O=C(CCN1C(=O)/C(=C/c2ccccc2Cl)SC1=S)Nc1ccccc1C(=O)O	n	n	n	n	39.2
O=C(CCCSc1nc2ccccc2c(=O)[nH]1)c1ccc(F)cc1	n	84	n	n	n
NC(=O)CSc1nnc(COc2cccc3ccccc23)o1	n	n	n	n	n
Clc1ccc(CN2CCC(c3nc4ccc(Cl)cc4[nH]3)CC2)cc1	n	n	n	n	n
COc1ccc(C(=O)NC(=S)NCc2cccnc2)cc1OC	n	n	n	n	n
O=C(NC(=S)Nc1nc(-c2ccccc2)cs1)c1cccnc1	n	n	n	n	n
COCCN1CCN(Cc2cn[nH]c2-c2cc3ccccc3o2)CC1	n	n	n	n	n
Cc1ccc(S(=O)(=O)c2cc3c(=O)n4ccccc4nc3n(Cc3ccco3)c2=N)cc1C	x	67	60	x	x
SMILES	MT1-MMP act inh	eIF4H inh	PABP polyA inh	MLLE-PAM2 inh	SKN-1 inh
COc1ccccc1NS(=O)(=O)c1cc([N+](=O)[O-])ccc1N/N=C/c1c[nH]c2ccccc12	n	n	n	n	39.9
c1ccc2oc(SCc3nc4ccccc4s3)nc2c1	n	n	n	n	45
CC1(C(=O)NS(=O)(=O)c2ccc(F)cc2F)CCN1C(=O)Cc1ccc(-c2ccccc2)cc1 (stereo not given)	n	x	x	n	n
CC(C)C1OC2c3cccc4cccc(c34)C2N1c1ccccc1 (stereo not given)	n	n	n	43.9	n
CCOc1cc(N2CCOCC2)c(OCC)cc1NC(=O)CN1CCC(Cc2ccccc2)CC1	n	n	n	n	n
N=c1c(S(=O)(=O)c2ccccc2)cc2c(=O)n3ccccc3nc2n1Cc1ccco1	n	94.8	59.6	n	n
COC(=O)[C@@]12C[C@@H](CC(=O)N3CCN(C(=O)c4ccco4)CC3)C(=O)N(Cc3ccc4c(c3)OCO4)C1=CCC(C)(C)C2	n	x	x	x	n
COC/C=C/C1=CC2=CC(=O)C(C)(OC(=O)c3cnc4ccccc4n3)C(=O)C2=CN1Cc1ccc(OC)cc1 (stereo not given)	n	50	n	n	n
c1coc(-c2cnc3ccccc3n2)c1	n	x	x	n	n
